From ChEMBL document CHEMBL1132299, “Phosphinic pseudo-tripeptides as potent inhibitors of matrix metalloproteinases: a structure-activity study” (J Med Chem, 1999)
pKi: −log10 of the molar value.

Columns and labels:
[1] = target: T1, Interstitial collagenase (Homo sapiens) (UniProt P03956); experiment: In vitro inhibition of MMP-1 at 2 uM.
T1 sequence (whole entry): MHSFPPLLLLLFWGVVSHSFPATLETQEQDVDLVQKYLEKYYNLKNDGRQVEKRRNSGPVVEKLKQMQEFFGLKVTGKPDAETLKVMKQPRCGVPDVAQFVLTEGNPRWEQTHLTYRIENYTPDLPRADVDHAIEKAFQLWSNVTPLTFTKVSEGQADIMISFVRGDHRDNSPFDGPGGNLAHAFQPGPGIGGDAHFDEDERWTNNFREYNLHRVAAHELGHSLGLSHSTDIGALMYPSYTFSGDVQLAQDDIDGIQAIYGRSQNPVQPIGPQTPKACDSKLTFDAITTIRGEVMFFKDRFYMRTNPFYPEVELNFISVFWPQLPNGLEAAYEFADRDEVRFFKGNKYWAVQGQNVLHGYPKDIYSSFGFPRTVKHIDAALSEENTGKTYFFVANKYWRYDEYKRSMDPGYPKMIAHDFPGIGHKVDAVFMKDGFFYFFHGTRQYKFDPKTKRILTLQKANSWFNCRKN

[2] = target: T2, 72 kDa type IV collagenase (Homo sapiens, UniProt P08253); experiment: Inhibition of MMP-2 gelatinase-A at 2 uM
Target sequence in this assay (P08253 110-660 limits assumed): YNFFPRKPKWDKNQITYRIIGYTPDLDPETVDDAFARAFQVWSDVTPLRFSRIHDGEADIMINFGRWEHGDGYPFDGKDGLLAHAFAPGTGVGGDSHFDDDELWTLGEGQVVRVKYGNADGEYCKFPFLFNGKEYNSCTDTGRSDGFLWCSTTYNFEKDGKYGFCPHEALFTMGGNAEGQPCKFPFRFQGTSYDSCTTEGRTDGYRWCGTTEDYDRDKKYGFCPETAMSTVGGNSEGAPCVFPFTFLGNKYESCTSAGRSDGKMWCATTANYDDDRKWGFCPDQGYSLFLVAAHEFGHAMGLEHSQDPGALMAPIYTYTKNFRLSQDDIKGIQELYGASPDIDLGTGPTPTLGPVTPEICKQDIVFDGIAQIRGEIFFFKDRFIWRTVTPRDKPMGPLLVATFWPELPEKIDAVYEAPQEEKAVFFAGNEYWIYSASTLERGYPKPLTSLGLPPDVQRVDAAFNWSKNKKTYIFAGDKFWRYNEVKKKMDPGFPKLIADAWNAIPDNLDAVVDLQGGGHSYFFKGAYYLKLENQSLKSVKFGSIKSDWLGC

[3] = target: T3, Matrilysin (Homo sapiens) (UniProt P09237); experiment: In vitro inhibition of MMP-7 at 2 uM.
T3 sequence (whole entry): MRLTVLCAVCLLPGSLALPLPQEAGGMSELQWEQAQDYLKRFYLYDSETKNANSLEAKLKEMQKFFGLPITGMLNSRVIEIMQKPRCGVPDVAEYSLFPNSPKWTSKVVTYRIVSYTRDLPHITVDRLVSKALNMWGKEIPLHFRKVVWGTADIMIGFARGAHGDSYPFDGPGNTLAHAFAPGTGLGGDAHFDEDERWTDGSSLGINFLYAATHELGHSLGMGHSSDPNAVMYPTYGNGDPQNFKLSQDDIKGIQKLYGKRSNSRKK

[4] = target: T4, Stromelysin-3 (Mus musculus) (UniProt Q02853); experiment: Inhibition of MMP-11, stromelysin-3 at 1 uM
T4 sequence (whole entry): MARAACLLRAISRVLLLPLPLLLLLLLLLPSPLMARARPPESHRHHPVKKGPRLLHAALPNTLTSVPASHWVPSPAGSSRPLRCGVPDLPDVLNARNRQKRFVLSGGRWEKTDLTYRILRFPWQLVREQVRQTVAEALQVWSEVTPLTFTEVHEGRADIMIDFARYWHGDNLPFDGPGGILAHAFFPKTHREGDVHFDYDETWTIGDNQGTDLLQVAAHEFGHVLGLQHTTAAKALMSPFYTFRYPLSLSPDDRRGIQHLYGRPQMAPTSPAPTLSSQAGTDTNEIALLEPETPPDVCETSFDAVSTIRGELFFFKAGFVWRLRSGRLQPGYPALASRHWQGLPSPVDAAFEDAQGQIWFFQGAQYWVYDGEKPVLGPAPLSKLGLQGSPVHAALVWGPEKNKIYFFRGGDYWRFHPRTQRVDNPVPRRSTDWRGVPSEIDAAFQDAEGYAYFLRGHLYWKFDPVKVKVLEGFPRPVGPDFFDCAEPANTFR

[5] = target: T5, Matrix metalloproteinase-9 (Homo sapiens, UniProt P14780); experiment: Inhibition of Matrix metalloprotease-9, gelatinase-B at 2 uM
[6] = target: T2, 72 kDa type IV collagenase; experiment: Binding affinity against matrix metalloprotease-2 (gelatinase-A).
How it was run: (§1)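 Full-length human pro-MMP-2, -9 and -8 were expressed in NSO myeloma cells and activated with 4-aminophenylmercuric acetate just before use. Run at 25 °C in 50 mM Tris/HCl pH 6.8, 10 mM CaCl2, with 0.2–5 nM enzyme and 6 µM Mca-Pro-Leu-Gly-Leu-Dpa-Ala-Arg-NH2; fluorescence 340/400 nm, 30 min. Km: MMP-2 49, MMP-9 14, MMP-8 61 µM. Triplicate, five inhibitor levels; Ki by Horovitz–Levitski.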
Target sequence in this assay (P08253 whole entry): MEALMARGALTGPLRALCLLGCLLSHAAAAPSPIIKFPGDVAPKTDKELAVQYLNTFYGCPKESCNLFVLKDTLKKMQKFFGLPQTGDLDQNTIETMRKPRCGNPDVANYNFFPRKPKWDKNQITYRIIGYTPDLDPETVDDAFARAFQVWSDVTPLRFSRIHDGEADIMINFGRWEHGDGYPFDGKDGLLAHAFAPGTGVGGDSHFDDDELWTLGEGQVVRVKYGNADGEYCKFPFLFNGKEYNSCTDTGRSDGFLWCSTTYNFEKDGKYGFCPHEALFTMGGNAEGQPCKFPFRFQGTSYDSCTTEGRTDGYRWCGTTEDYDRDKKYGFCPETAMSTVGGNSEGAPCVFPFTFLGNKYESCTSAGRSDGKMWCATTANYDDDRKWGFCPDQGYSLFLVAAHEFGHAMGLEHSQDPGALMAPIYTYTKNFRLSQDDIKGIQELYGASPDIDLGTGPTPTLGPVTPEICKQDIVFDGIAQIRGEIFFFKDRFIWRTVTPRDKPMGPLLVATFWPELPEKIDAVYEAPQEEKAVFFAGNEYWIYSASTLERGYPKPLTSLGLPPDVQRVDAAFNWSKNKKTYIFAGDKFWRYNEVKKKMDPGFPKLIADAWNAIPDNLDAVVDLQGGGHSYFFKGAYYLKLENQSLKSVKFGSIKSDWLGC

[7] = target: T6, Matrix metalloproteinase-14 (Homo sapiens, UniProt P50281); experiment: Binding affinity against matrix metalloprotease-14 MTI-MMP.
How it was run: (§2)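 Catalytic domains of human MMP-14 and MMP-7 were expressed in E. coli BL21 DE3 pLysS. Buffer 50 mM Tris/HCl pH 6.8, 10 mM CaCl2, 25 °C; 0.2–5 nM enzyme; 6 µM Mca-Pro-Leu-Gly-Leu-Dpa-Ala-Arg-NH2 read by fluorescence (ex 340, em 400 nm) for 30 min. Km: MMP-14 21, MMP-7 67 µM. Five inhibitor concentrations in triplicate; Ki by Horovitz–Levitski method.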

Stromelysin-3 = target: T7, Stromelysin-3 (Mus musculus, UniProt Q02853); experiment: Binding affinity against matrix metalloprotease-11.
T7 sequence (Q02853 whole entry): T4 sequence (whole entry)
How it was run: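 Mouse MMP-11 catalytic domain from E. coli BL21 DE3 pLysS, assayed in stirred quartz cuvettes in 50 mM Tris/HCl pH 6.8, 10 mM CaCl2 at 25 °C. Substrate was Mca-Pro-Leu-Ala-Cys(OMeBn)-Trp-Ala-Arg-Dpa-NH2 (Km 0.2 µM), with fluorescence read-out. Percent inhibition was measured in triplicate at five concentrations (20–80% range), and Ki was derived by the Horovitz–Levitski method.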

[8] = target: T5, Matrix metalloproteinase-9; experiment: Binding affinity against matrix metalloprotease-9 (gelatinase-B).; how it was run: as §1
Neutrophil collagenase [9] = target: T8, Neutrophil collagenase (Homo sapiens, UniProt P22894); experiment: Inhibition of matrix metalloprotease-8; how it was run: as §1
Target sequence in this assay (P22894 whole entry): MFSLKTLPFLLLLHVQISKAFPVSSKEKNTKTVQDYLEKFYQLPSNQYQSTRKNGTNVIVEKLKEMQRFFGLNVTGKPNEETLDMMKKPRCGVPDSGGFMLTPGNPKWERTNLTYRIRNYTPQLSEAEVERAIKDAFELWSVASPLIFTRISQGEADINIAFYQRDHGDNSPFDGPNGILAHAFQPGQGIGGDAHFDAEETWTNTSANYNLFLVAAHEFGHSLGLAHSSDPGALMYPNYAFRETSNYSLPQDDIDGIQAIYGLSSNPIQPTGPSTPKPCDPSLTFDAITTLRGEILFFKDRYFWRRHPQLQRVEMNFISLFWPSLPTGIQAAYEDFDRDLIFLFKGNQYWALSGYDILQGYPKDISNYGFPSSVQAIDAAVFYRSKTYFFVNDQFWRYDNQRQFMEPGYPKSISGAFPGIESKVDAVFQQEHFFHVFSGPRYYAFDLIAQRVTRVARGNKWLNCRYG

[10] = target: T1, Interstitial collagenase (Homo sapiens); experiment: Inhibition of matrix metalloprotease-1 at 5 uM
Matrilysin = target: T9, Matrilysin (Homo sapiens, UniProt P09237); experiment: (§3) Inhibition of Matrix metalloprotease-7 Matrilysin; how it was run: as §2
T9 sequence (P09237 whole entry): T3 sequence (whole entry)

Neutrophil collagenase [11] = target: T8, Neutrophil collagenase; experiment: Compound was tested for its binding affinity against MMP-8 HNC at 1 uM
Target sequence in this assay (P22894 101-467 limits assumed): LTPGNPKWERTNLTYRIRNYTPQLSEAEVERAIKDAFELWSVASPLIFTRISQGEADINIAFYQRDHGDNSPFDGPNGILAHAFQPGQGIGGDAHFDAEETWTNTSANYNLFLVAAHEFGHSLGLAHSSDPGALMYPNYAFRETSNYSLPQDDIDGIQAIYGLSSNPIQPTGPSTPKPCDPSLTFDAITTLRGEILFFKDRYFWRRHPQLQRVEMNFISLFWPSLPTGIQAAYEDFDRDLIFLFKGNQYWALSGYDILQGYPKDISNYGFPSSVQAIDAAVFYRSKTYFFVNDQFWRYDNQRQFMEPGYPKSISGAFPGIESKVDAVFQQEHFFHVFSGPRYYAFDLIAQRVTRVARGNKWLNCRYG

[12] = target: T4, Stromelysin-3 (Mus musculus); settings: Homo sapiens; 1 uM
[13] = target: T6, Matrix metalloproteinase-14; experiment: Inhibition of MMP-14 membrane-type-MMP at 10 uM
How it was run: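 Human MMP-14 catalytic domain, expressed in E. coli BL21 DE3 pLysS. Assay in 50 mM Tris/HCl pH 6.8 with 10 mM CaCl2 at 25 °C, using 0.2–5 nM enzyme and 6 μM Mca-Pro-Leu-Gly-Leu-Dpa-Ala-Arg-NH2. Reaction started by adding substrate; fluorescence read at 400 nm (ex 340 nm) over 30 min. Time-dependent inhibitors were preincubated with enzyme for at least 1 h. Percent inhibition from triplicates.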

[14] = target: T1, Interstitial collagenase (Homo sapiens); experiment: Inhibition of matrix metalloprotease-1; settings: concentration not given here
How it was run: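 Human full-length pro-MMP-1 was expressed in NSO myeloma cells and activated just before use with trypsin (10 µg/mL, 25 min, 25 °C), then BPTI (100 µg/mL). Assay: 50 mM Tris/HCl pH 6.8, 10 mM CaCl2, 25 °C, 0.2–5 nM enzyme, 6 µM Mca-Pro-Leu-Gly-Leu-Dpa-Ala-Arg-NH2, fluorescence 340/400 nm over 30 min. Km 100 µM. Triplicate inhibition at five concentrations (20–80% range) gave Ki by the Horovitz–Levitski method.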

[15] = target: T3, Matrilysin (Homo sapiens); experiment: as §3; how it was run: as §2

T5 sequence (P14780 whole entry): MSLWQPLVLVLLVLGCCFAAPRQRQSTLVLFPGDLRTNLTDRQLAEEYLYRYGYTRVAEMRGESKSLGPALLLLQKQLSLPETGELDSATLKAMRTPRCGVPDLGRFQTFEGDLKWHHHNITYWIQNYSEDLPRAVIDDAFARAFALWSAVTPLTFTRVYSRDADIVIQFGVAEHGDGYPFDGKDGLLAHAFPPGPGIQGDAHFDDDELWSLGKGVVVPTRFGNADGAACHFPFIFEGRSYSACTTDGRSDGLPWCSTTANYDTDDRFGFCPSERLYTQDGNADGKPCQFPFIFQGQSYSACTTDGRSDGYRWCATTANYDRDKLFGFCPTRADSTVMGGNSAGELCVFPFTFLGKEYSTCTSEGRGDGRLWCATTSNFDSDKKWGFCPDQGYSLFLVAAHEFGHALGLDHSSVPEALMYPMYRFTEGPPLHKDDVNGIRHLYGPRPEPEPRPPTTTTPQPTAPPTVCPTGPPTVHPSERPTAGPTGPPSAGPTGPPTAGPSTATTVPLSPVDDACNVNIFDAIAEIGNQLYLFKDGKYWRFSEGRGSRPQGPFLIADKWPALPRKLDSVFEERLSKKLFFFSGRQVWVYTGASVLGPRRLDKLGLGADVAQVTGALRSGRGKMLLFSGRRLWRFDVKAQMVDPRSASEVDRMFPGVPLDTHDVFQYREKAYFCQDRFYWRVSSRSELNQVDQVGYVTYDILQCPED

SMILES | inhibition [1] [%] | inhibition [3] [%] | pKi [6] | pKi [7] | pKi (Stromelysin-3) | pKi [8] | pKi (Neutrophil collagenase [9]) | other results
CC(NC(=O)C(CCCc1ccccc1)CP(=O)(O)C(Cc1ccccc1)NC(=O)OCc1ccccc1)C(N)=O (stereo not drawn) | 9 | 0 |  |  |  |  |  | inhibition [2]: 31%; inhibition [4]: 20%; inhibition [5]: 45%
NC(=O)C(Cc1c[nH]c2ccccc12)NC(=O)C(Cc1ccc2ccccc2c1)CP(=O)(O)C(Cc1ccccc1)NC(=O)OCc1ccccc1 (stereo not drawn) |  |  | 6.48 | 5.87 | 7.13 | 6.17 | 6.64 | inhibition [10]: 0%; pKi (Matrilysin): 5.74
NC(=O)C(Cc1c[nH]c2ccccc12)NC(=O)C(CCCc1ccccc1)CP(=O)(O)C(Cc1ccccc1)NC(=O)c1cc2cc(Cl)cc(Cl)c2oc1=O (stereo not drawn) | 62 | 52 | 7.00 | 6.66 | 8.30 | 6.96 | 7.77 | 
CC(NC(=O)OCc1ccccc1)P(=O)(O)CC(CSCc1ccccc1)C(=O)NC(Cc1c[nH]c2ccccc12)C(N)=O (stereo not drawn) | 45 | 2 |  |  |  |  | > 9.30 | 
NC(=O)C(Cc1c[nH]c2ccccc12)NC(=O)C(CCCc1ccccc1)CP(=O)(O)C(Cc1ccccc1)NC(=O)CNc1ccccc1 (stereo not drawn) | 49 | 28 | 7.77 | 7.14 | 7.82 | 8.22 | 8.35 | 
CCCCCCCC(CP(=O)(O)C(Cc1ccccc1)NC(=O)OCc1ccccc1)C(=O)NC(Cc1c[nH]c2ccccc12)C(N)=O (stereo not drawn) | 27 | 4 | 7.12 | 6.57 | 7.47 | 7.52 | 8.22 | 
CC(NC(=O)OCc1ccccc1)P(=O)(O)CC(CCCc1ccccc1)C(=O)NC(Cc1c[nH]c2ccccc12)C(N)=O (stereo not drawn) | 30 | 4 |  |  |  |  |  | 
NC(=O)C(Cc1c[nH]c2ccccc12)NC(=O)C(CCCc1ccccc1)CP(=O)(O)C(Cc1ccccc1)NC(=O)CNc1cc(Cl)ccc1O (stereo not drawn) | 72 | 65 | 7.52 | 7.20 | 8.00 | 7.47 | 8.12 | 
CC(NC(=O)OCc1ccccc1)P(=O)(O)CC(Cc1ccccc1)C(=O)NC(Cc1c[nH]c2ccccc12)C(N)=O (stereo not drawn) | 24 | 8 |  |  |  |  |  | 
CC(NC(=O)OCc1ccccc1)P(=O)(O)CC(CCc1ccccc1)C(=O)NC(Cc1c[nH]c2ccccc12)C(N)=O (stereo not drawn) | 23 | 3 |  |  |  |  |  | 
NC(=O)C(Cc1c[nH]c2ccccc12)NC(=O)C(CCc1ccc2ccccc2c1)CP(=O)(O)C(Cc1ccccc1)NC(=O)OCc1ccccc1 (stereo not drawn) | 0 |  | 7.52 | 6.90 | 7.92 | 7.26 | 7.47 | pKi (Matrilysin): 5.68
COc1ccc(CSCC(CP(=O)(O)C(Cc2ccccc2)NC(=O)OCc2ccccc2)C(=O)NC(Cc2c[nH]c3ccccc23)C(N)=O)cc1 (stereo not drawn) | 13 | 20 | 8.22 | 7.66 | 8.70 | 8.52 | 9.15 | 
CC(CP(=O)(O)C(Cc1ccccc1)NC(=O)OCc1ccccc1)C(=O)NC(Cc1c[nH]c2ccccc12)C(N)=O (stereo not drawn) | 20 | 0 |  |  |  |  |  | inhibition [2]: 0%; inhibition (Neutrophil collagenase [11]): 9%; inhibition [13]: 0%; inhibition [5]: 0%
CC(C)CC(CP(=O)(O)C(Cc1ccccc1)NC(=O)OCc1ccccc1)C(=O)NC(Cc1c[nH]c2ccccc12)C(N)=O (stereo not drawn) | 45 |  | 6.69 | 6.72 | 7.66 | 7.19 | 7.40 | pKi (Matrilysin): 6.68
CC(C)CC(NC(=O)OCc1ccccc1)C(=O)NC(Cc1ccccc1)P(=O)(O)CC(CCCc1ccccc1)C(=O)NC(Cc1c[nH]c2ccccc12)C(N)=O (stereo not drawn) |  |  | 7.40 | 7.28 | 8.22 | 7.66 | 8.15 | inhibition [14]: 32%; inhibition [15]: 45%
CC(=O)NC(Cc1ccccc1)P(=O)(O)CC(CCCc1ccccc1)C(=O)NC(Cc1c[nH]c2ccccc12)C(N)=O (stereo not drawn) | 43 | 28 |  |  |  |  |  | 

Further lines, with some results ahead:

inhibition [1] [%] | inhibition [3] [%] | pKi [6] | pKi [7] | pKi (Stromelysin-3) | pKi [8] | pKi (Neutrophil collagenase [9]) | SMILES | other results
23 | 8 | 7.70 | 6.98 | 8.30 | 8.00 | 8.60 | NC(=O)[C@@H](Cc1c[nH]c2ccccc12)NC(=O)C(CCCc1ccccc1)CP(=O)(O)C(Cc1ccccc1)NC(=O)OCc1ccccc1 (stereo partly drawn) | 
5 | 7 | 6.84 | 6.24 | 7.48 | 7.15 | 8.37 | NC(=O)C(Cc1c[nH]c2ccccc12)NC(=O)C(CCCCc1ccccc1)CP(=O)(O)C(Cc1ccccc1)NC(=O)OCc1ccccc1 (stereo not drawn) | 
10 | 7 |  |  |  |  |  | NC(=O)C(Cc1c[nH]c2ccccc12)NC(=O)C(CCc1ccccc1)CP(=O)(O)C(Cc1ccccc1)NC(=O)OCc1ccccc1 (stereo not drawn) | 
9 | 3 |  |  |  |  |  | NC(=O)C(Cc1c[nH]c2ccccc12)NC(=O)C(COCc1ccccc1)CP(=O)(O)C(Cc1ccccc1)NC(=O)OCc1ccccc1 (stereo not drawn) | 
43 | 52 |  |  |  |  |  | NC(=O)C(Cc1c[nH]c2ccccc12)NC(=O)C(CCCc1ccccc1)CP(=O)(O)C(Cc1ccccc1)NC(=O)COCc1ccccc1 (stereo not drawn) | 
15 | 1 |  |  |  |  |  | CC(NC(=O)OCc1ccccc1)P(=O)(O)CC(COCc1ccccc1)C(=O)NC(Cc1c[nH]c2ccccc12)C(N)=O (stereo not drawn) | 
0 | 0 |  |  |  |  |  | NC(=O)[C@H](Cc1c[nH]c2ccccc12)NC(=O)C(CCCc1ccccc1)CP(=O)(O)C(Cc1ccccc1)NC(=O)OCc1ccccc1 (stereo partly drawn) | inhibition [2]: 6%; inhibition (Neutrophil collagenase [11]): 2%; inhibition [12]: 1%; inhibition [5]: 14%
